# In the array DNA melting data of Ke et al. (doi:10.1101/2024.01.08.574731):
# Tests used:
# [1] = folding enthalpy; higher = less favourable; fluorescence melt of hairpins on a sequencing array, two-state fit; conditions: sodium 0.088 M
# How it was run: (§1)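 Two-state fits, bootstrapped, provided melting temperature and folding enthalpy from Cy3 fluorescence normalised to pre-quench Cy3 and to control constructs. Library hairpins with annealed Cy3 and quencher oligos were imaged on a sequenced MiSeq flow cell in 50 mM Na-HEPES pH 8.0, 25 mM NaCl, at 2.5 °C intervals up to 60 °C. Four replicates were combined with inverse-variance weighting. A 9.35 °C upward shift was applied to fitted temperatures to match UV melts.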
# [2] = melting temperature; fluorescence melt of hairpins on a sequencing array, two-state fit, raised by 9.35 °C to match UV melts; conditions: sodium 0.088 M
# How it was run: as §1
Sequence,folding enthalpy [1],Tm [2]
GATCGAAGTTTCGATC ((((((....)))))),-44.8 kcal/mol,53.5 °C
GACCCGGGAAACCAGGTC ((((.((....)).)))),-27.5 kcal/mol,45.8 °C
GCGCGTACGAAAGTACGC (((..(((....)))))),-6.65 kcal/mol,63.2 °C
GATCACCGCGTGATC ((((((...)))))),-35.6 kcal/mol,61.9 °C
TGCGTGAAAACGCA (((((....))))),-18.1 kcal/mol,66.2 °C
GATCCGCACGCGGATC ((((((....)))))),-39.1 kcal/mol,67.6 °C
GCTATGGGAAACCGTAGC ((((.((....)).)))),-44.1 kcal/mol,51.9 °C
GCTCCGCGAAAGCGCTGC ((..(((....)))..)),-12.3 kcal/mol,37.4 °C
GATCGGCCTCCGATC ((((((...)))))),-34.3 kcal/mol,59.4 °C
GCAACTGGAAACAATTGC ((((.((....)).)))),-32.8 kcal/mol,34.5 °C
GTGTCAGGAAACTGGCAC (((.(((....))).))),-39.4 kcal/mol,54.4 °C
GAGTCTGCGAAAGCACTC (((..(((....)))))),-14.8 kcal/mol,30.4 °C
GGGCATGGAAACATGTCC ((.((((....)))).)),-43.4 kcal/mol,54.3 °C
GTAGCGGAAACGCTAC ((((((....)))))),-30.2 kcal/mol,65.3 °C
GCGGCTGGAAACAGTCGC (((.(((....))).))),-47.4 kcal/mol,67.3 °C
GTACAACGAAAGTTTAC (((.(((....)))))),-11.5 kcal/mol,27.8 °C
GTACACGAAAGTGATTAC ((((((....)))..))),-14.6 kcal/mol,27.4 °C
GGCTCCGAAAGGACGCC ((((((....))).))),-29.1 kcal/mol,59.9 °C
GCGTAGCGAAAGCAATGC ((.(.((....)).).)),-7.98 kcal/mol,35.8 °C
GATCCTTAGTAGGATC ((((((....)))))),-35.8 kcal/mol,50.3 °C
GGAGACGAAAGTCGTCC ((((((....))).))),-14.3 kcal/mol,49.5 °C
GATCCCAGGCGGGATC ((((((....)))))),-34 kcal/mol,61.1 °C
GATCCGGCGCGGATC ((((((...)))))),-37.1 kcal/mol,59.3 °C

Sequence,folding enthalpy [1],Tm [2]
GATCGTTCTACGATC ((((((...)))))),-35.3 kcal/mol,59.6 °C
GATCCCTAAGGGGATC ((((((....)))))),-35.2 kcal/mol,61.1 °C
GCGTCCCTACGC ((((....)))),-23.2 kcal/mol,53.7 °C
GCAATGCGAAAGCCTTGC ((((.((....)).)))),-27.6 kcal/mol,53.9 °C
GTCAGCGAAAGCTCGGAC ((((((....)))..))),-12.4 kcal/mol,37.3 °C
GGCAGGCCGAAAGGCGCC (((..(((....)))))),-21.3 kcal/mol,59.6 °C
GATCAATTGGTTGATC ((((((....)))))),-40.5 kcal/mol,45.8 °C
GACACACGAAAGTGGTC (((.(((....)))))),-20.7 kcal/mol,49.7 °C
CGTACGGAAACGTACACG ((((((....)))..))),-11.5 kcal/mol,39.9 °C
CGGACGGAAACGTCCCG ((((((....))).))),-10.8 kcal/mol,50.7 °C
GCAAGCCGAAAGGCCTGC (((.(((....))).))),-23.3 kcal/mol,54 °C
GGATTACGAAAGTATTCC (((.(((....))).))),-32.6 kcal/mol,44 °C
GATCTAGAGGTAGATC ((((((....)))))),-24.4 kcal/mol,35.1 °C
GTTCAGGGAAACCTGAAC (((((((....))))))),-43.2 kcal/mol,60.4 °C
GATCGAGGACTCGATC ((((((....)))))),-38.4 kcal/mol,60.1 °C
GTAAGCGGAAACGTTTGC (.((.((....)).)).),-14.9 kcal/mol,31.9 °C
GATCGGGAATCCGATC ((((((....)))))),-38.6 kcal/mol,64.8 °C
GTTTTGCGAAAGCAGAAC (((.(((....))).))),-29.9 kcal/mol,51.4 °C
GGGCGCGAAAGCGTGCCC ((((((....)))..))),-19.1 kcal/mol,64.2 °C
GATCGCCCGTGCGATC ((((((....)))))),-33.7 kcal/mol,64 °C
GGTGTTGGAAACAGTACC (((..((....))..))),-18.7 kcal/mol,31.7 °C
CGGGCGGAAACGCGCCG ((((((....))).))),-16.6 kcal/mol,55.5 °C
GATATCGGAAACGATACC (.(((((....))))).),-17.3 kcal/mol,33.7 °C

Sequence,folding enthalpy [1],Tm [2]
GGTCTACGAAAGTAACC (((.(((....)))))),-24 kcal/mol,34.3 °C
GATCGTGCCGACGATC ((((((....)))))),-49.2 kcal/mol,56.4 °C
GGGTATCGAAAGATCCC (((.(((....)))))),-30.6 kcal/mol,49.7 °C
GGGGGTGGAAACGCCTCC ((.((.(....).)).)),-23.7 kcal/mol,49.7 °C
GGCATAGGAAACTACGCC (((.(((....))).))),-28.2 kcal/mol,41.1 °C
GGAGAGGGAAACCTCTCC (((((((....))))))),-46.6 kcal/mol,63.3 °C
GATCAGGGGTCTGATC ((((((....)))))),-32.6 kcal/mol,50.8 °C
GATCCTGTTTAGGATC ((((((....)))))),-44.3 kcal/mol,52.6 °C
GCAAGCGAAAGCTACTGC ((((((....)))..))),-13.2 kcal/mol,37.3 °C
GCATACGAAAGTAATTGC ((((((....)))..))),-13.6 kcal/mol,32.7 °C
GATCCCCACAGGGATC ((((((....)))))),-23 kcal/mol,66.4 °C
GAAGGCGAAAGCCAGTTC ((((((....)))..))),-10.2 kcal/mol,29.7 °C
GCCCCTACGAAAGTAGGC (((..(((....)))))),-6.61 kcal/mol,36.7 °C
GTCTGCGGAAACGCGGAC (((.(((....))).))),-39.2 kcal/mol,63.7 °C
GATTCAGGAAACCGAATC (((((.(....).))))),-26.2 kcal/mol,36 °C
GCACTGCGAAAGCATGC (((.(((....)))))),-20.7 kcal/mol,53.1 °C
GCGTTGCGAAAGCACCGC (((.(((....))).))),-47.7 kcal/mol,59.1 °C
GCGATGCGAAAGCGTTGC ((.(.((....)).).)),-25.9 kcal/mol,57.2 °C
GATCTGCACGCAGATC ((((((....)))))),-33.1 kcal/mol,58.8 °C
GTAGGAGGAAACCCCTAC (((((.(....).))))),-32.4 kcal/mol,38.3 °C
GTGTTGCGAAAGCACAC (((.(((....)))))),-33.8 kcal/mol,56.3 °C
GATAGGCGAAAGCCGATC (((.(((....))).))),-16.8 kcal/mol,55.5 °C
GTTCGCGAAAGCGGAAC ((((((....))).))),-17.6 kcal/mol,54.4 °C
